Reference: the RNAGym collection of RNA variant scans (doi:10.1038/s41586-018-0170-7)

B1: tRNA (parent)
chain: GUUCCGUUGGCGUAAUGGUAACGCGUCUCCCUCCUAAGGAGAAGACUGCGGGUUCGAGUCCCGUACGGAACG

Variants of: B1
Experiment: yeast fitness, log relative to wild type (ln ratio); higher = fitter; tRNA-Arg(CCU), competitive growth, 37 C, 1 M NaCl
Summary of the method: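 In BY4742 missing the chromosomal gene, a combinatorial tRNA-Arg(CCU) variant library was maintained on a HIS3 centromeric plasmid. Selection ran ~6.5 generations (~26.5 h) in SC-HIS 1M NaCl at 37 °C, following 4 generations in SC-HIS at 30 °C, with three outputs per input and variant counts by 125 bp paired-end Illumina sequencing. Fitness is the natural log of a genotype's generations relative to the wild type's, with generations taken as inverse-variance-weighted, OD-scaled log2 output/input frequency.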

Variant | yeast fitness (ln)
U2G G6U A43C C66A A69G A70U C71U | -0.355
U2G G6U C27U C66U A69G A70G C71U | -0.273
U2G G6A C71U | -0.0566
U2G G6U C27U C46U C66U A69G C71U | -0.527
U2G G6U C27U A43C C46U C66U A70G C71U | -0.315
U2G G6U A43C C46U C71U | -0.198
U2G G6U C27U C66A A70G | -0.243
U2G G6U C27U C66A A70U | -0.0251
U2G G6U C27U C66U A70G C71U | -0.312
U2G G6U C46U A69G A70G C71U | -0.217
U2G G6U A43C A69G A70G | -0.237
U2G G6U A43C A69G A70U | -0.227
U2G G6U C27U A43C C46U C66A A70U C71U | -0.629
U2G G6U C27U A43C C46U C66A A69G A70G C71U | -0.279
U2G G6U C46U C66A A69G A70G C71U | -0.164
U2G G6U C66U A70U | -0.0342
U2G G6U C66U A70G | -0.154
G6A A43C A69G C71U | -0.29
U2G G6U C27U A43C C46U C66U A70U C71U | -0.378
U2G G6U C46U A70U | -0.0198
U2G G6U C46U A70G | -0.104

Variant | yeast fitness (ln)
U2G G6U A43C C46U C66A A69G A70U C71U | -0.313
U2G G6U C27U C46U C66U A69G A70U | -0.238
U2G G6U C27U C46U C66U A69G A70G | -0.277
U2G G6U A43C C66A A70U C71U | -0.43
G6A A43C A69G A70G | -0.26
G6A A43C A69G A70U | -0.224
U2G G6U A43C C66U A69G A70G C71U | -0.411
U2G G6U A69G C71U | -0.17
U2G G6A C66A A69G A70G C71U | -0.213
G6A A43C C46U C66A A70U | -0.119
G6A A43C C46U C66A A70G | -0.144
U2G G6U A43C C46U C66A A69G A70U | -0.0302
U2G G6U A43C C46U C66A A69G A70G | -0.242
U2G G6U C66A C71U | -0.108
U2G G6U A43C C46U | -0.106
U2G G6U C27U C46U C71U | -0.199
U2G G6U A43C C66U A69G A70U C71U | -0.468
U2G G6U C46U C66A | -0.0648
U2G G6U C46U C66U | -0.131
U2G G6U C66A A70G C71U | -0.249
U2G G6U C46U C66A A69G C71U | -0.185

Variant | yeast fitness (ln)
U2G G6U C27U C66A | -0.0883
U2G G6U C27U C66U | -0.233
U2G G6U C27U C46U C66A A69G A70U C71U | -0.314
U2G G6A C46U C66U A69G C71U | -0.155
G6A A43C C46U C66A A70U C71U | -0.312
U2G G6U C27U C46U C66A A70G C71U | -0.168
G6A A43C C46U A69G A70G C71U | -0.241
U2G G6U C27U A69G A70G | -0.246
U2G G6U C27U A69G A70U | -0.227
U2G G6U C27U A43C C46U C66U A69G A70U | -0.374
U2G G6U C27U A43C C46U C66U A69G A70G | -0.318
U2G G6U C27U C66A C71U | -0.168
U2G G6U C27U A43C C66U A69G C71U | -0.645
U2G G6U C27U C66A A69G A70G C71U | -0.25
U2G G6U A43C C46U A69G A70U C71U | -0.426
U2G G6U A43C C46U C66A C71U | -0.154
U2G G6U C27U A43C C66A A69G A70U C71U | -0.382
U2G G6U C27U A43C C46U C66A C71U | -0.363
U2G G6U C27U A43C C46U C66U | -0.262
U2G G6U C27U A43C C46U C66A | -0.0517
U2G G6U A43C C46U C66U A70G C71U | -0.241

Variant | yeast fitness (ln)
U2G G6U C66U A69G A70G | -0.251
U2G G6U C66U A69G A70U | -0.409
U2G G6U A43C C46U C66U A69G C71U | -0.487
U2G G6U A43C C46U C66U A69G A70G C71U | -0.348
U2G G6U C46U C66A C71U | -0.0521
U2G G6U C27U C66U A69G | -0.275
U2G G6U A43C C46U C66A A70G | -0.251
U2G G6U A43C C46U C66A A70U | -0.00113
G6A A43C A70U C71U | -0.266
U2G G6U C27U C46U A70G C71U | -0.262
U2G G6U C27U A43C C46U C66U A69G C71U | -0.375
U2G G6A C66U | -0.0956
U2G G6A C66A | -0.111
U2G G6U A43C C46U C66A A70U C71U | -0.135
U2G G6U C27U A43C A69G A70G C71U | -0.35
U2G G6U C27U A43C C66U A69G A70G | -0.39
U2G G6U C27U A43C C66U A69G A70U | -0.466
U2G G6U C27U C46U A70G | -0.156
U2G G6U C27U C46U A70U | -0.176
G6A A43C A70G C71U | -0.283
U2G G6U C27U A43C C66A A69G C71U | -0.445
